The source made the active and inactive calls. No cut-off for these calls is given here.
Legend:
Rattus norvegicus [1] = test: Anti-cold allodynia effect in Sprague-Dawley rat CCI model assessed as duration of paw withdrawal at 100 mg/kg, ip after 0.5 hr; format: functional; details: route intraperitoneal
Method in brief: (§1)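 CCI by sciatic nerve ligation under pentobarbital (65 mg/kg i.p.). Rats tested at baseline and 9 days post-surgery; those with allodynia dosed i.p. 100 mg/kg, vehicle 30% v/v PEG 400 in water. Acetone (100-200 µL) misted on midplantar affected paw; withdrawal duration recorded, three samples averaged, at least 3 min apart; n = 4.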

Mus musculus [2] = test: Anticonvulsant activity in Swiss Albino mouse at 300 mg/kg, ip after 0.5 hr by scPIC test; format: functional, organism-based; parameters: dose 300 mg/kg
Method in brief: (§2)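 Mice (Swiss, 20-25 g) given i.p. doses of 30, 100 and 300 mg/kg under ADD program protocols, three per group, examined at 0.5 and 4 h in MES, scPTZ, scSTY or scPIC seizure tests. Value is the minimum dose protecting half or more of the mice.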

Mus musculus [3] = test: Anticonvulsant activity in Swiss Albino mouse at 300 mg/kg, ip after 4 hrs by scPIC test; format: functional, organism-based; parameters: dose 300 mg/kg; method in brief: as §2
Rattus norvegicus [4] = test: Anti-cold allodynia effect in Sprague-Dawley rat CCI model assessed as duration of paw withdrawal 100 mg/kg, ip after 2 hr; format: functional; details: route intraperitoneal; method in brief: as §1
Mus musculus [5] = test: Neurotoxicity in Swiss Albino mouse at 300 mg/kg, ip after 0.5 hr by rotarod test; format: functional, organism-based; parameters: dose 300 mg/kg
Method in brief: (§3)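 Swiss mice (20-25 g) are trained on an accelerating rotorod (10 rpm, 3.2 cm rod), then injected i.p. at 30, 100 or 300 mg/kg, with three per group. Neurotoxicity means failure to keep equilibrium for at least 1 min in each of three trials, checked at 0.5 and 4 h. The value reported is the minimum dose affecting half or more of the mice.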

Mus musculus [6] = test: Analgesic activity in Swiss Albino mouse assessed as number of acetic acid-induced writhing per 30 min after 100 mg/kg, ip; format: functional; details: route intraperitoneal
Method in brief: (§4)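 Mice in groups of six dosed i.p. at 100 mg/kg, controls receiving 30% v/v PEG 400 in water. Writhing induced by i.p. 0.1 mL of 3% v/v acetic acid 1 h after drug. Writhes (abdominal stretch with at least one hind limb extended) counted over 30 min; % inhibition calculated. Mean ± SEM, Student's t test.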

Mus musculus [7] = test: Anticonvulsant activity in Swiss Albino mouse at 300 mg/kg, ip after 0.5 hr by scSTY test; format: functional, organism-based; parameters: dose 300 mg/kg; method in brief: as §2
Mus musculus [8] = test: Anticonvulsant activity in Swiss Albino mouse at 300 mg/kg, ip after 0.5 hr by scPTZ test; format: functional, organism-based; parameters: dose 300 mg/kg; method in brief: as §2
Rattus norvegicus [9] = test: Anti-cold allodynia effect in Sprague-Dawley rat CCI model assessed as duration of paw withdrawal 100 mg/kg, ip after 2.5 hr; format: functional; details: route intraperitoneal; method in brief: as §1
Rattus norvegicus [10] = test: Anti-cold allodynia effect in Sprague-Dawley rat CCI model assessed as duration of paw withdrawal 100 mg/kg, ip after 1 hr; format: functional; details: route intraperitoneal; method in brief: as §1
Mus musculus [11] = test: Anticonvulsant activity in Swiss Albino mouse at 300 mg/kg, ip after 4 hrs by MES test; format: functional, organism-based; parameters: dose 300 mg/kg; method in brief: as §2
Mus musculus [12] = test: Analgesic activity in Swiss Albino mouse assessed as inhibition of acetic acid-induced writhing responses at 100 mg/kg, ip; format: functional; details: route intraperitoneal; method in brief: as §4
Mus musculus [13] = test: Anticonvulsant activity in Swiss Albino mouse at 300 mg/kg, ip after 4 hrs by scSTY test; format: functional, organism-based; parameters: dose 300 mg/kg; method in brief: as §2
Rattus norvegicus [14] = test: Anti-cold allodynia effect in Sprague-Dawley rat CCI model assessed as duration of paw withdrawal 100 mg/kg, ip after 1.5 hr; format: functional; details: route intraperitoneal; method in brief: as §1
Mus musculus [15] = test: Anticonvulsant activity in Swiss Albino mouse at 300 mg/kg, ip after 0.5 hr by MES test; format: functional, organism-based; parameters: dose 300 mg/kg; method in brief: as §2
Mus musculus [16] = test: Neurotoxicity in Swiss Albino mouse at 300 mg/kg, ip after 4 hrs by rotarod test; format: functional, organism-based; parameters: dose 300 mg/kg; method in brief: as §3

O=C(O)CCCNC(=O)N/N=C/c1cccc([N+](=O)[O-])c1
Activity (Rattus norvegicus [1]): 46.3 s
Activity (Mus musculus [2]): Active
Activity (Mus musculus [3]): Active
Activity (Rattus norvegicus [4]): 39.5 s
Activity (Mus musculus [5]): inactive
Activity (Mus musculus [6]): 17.7
Activity (Mus musculus [7]): inactive
Activity (Mus musculus [8]): Active
Activity (Rattus norvegicus [9]): 13.7 s
Activity (Rattus norvegicus [10]): 56.9 s
Activity (Mus musculus [11]): inactive
inhibition in vivo at 100 mg/kg (Mus musculus [12]): 90%
Activity (Mus musculus [13]): inactive
Activity (Rattus norvegicus [14]): 44.5 s
Activity (Mus musculus [15]): inactive
Activity (Mus musculus [16]): inactive

Source: ChEMBL document CHEMBL1139875, “Discovery of 4-aminobutyric acid derivatives possessing anticonvulsant and antinociceptive activities: a hybrid pharmacophore approach” (2007)
